# Screening results from PubChem.
# Most compounds without a hit are left out; they make up all but 2% or so of the library.
# ABCB6 inh MLPCN = inhibitors of human ABC transporter ABCB6 | Q9NP58 | K562-ABCB6 porphyrin accumulation, flow cytometry, 1 h; stronger effect = lower value | actives 0.19% (n = 360,000) | fluorescence ratio to DMSO, % at 10 µM | AID 602162;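 active means fluorescence ratio to DMSO below 75%, the collection mean minus 3 SD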;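 further: signal is porphyrin accumulated inside mitochondria; lower ratio means ABCB6 inhibition with less porphyrin fluorescence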
# Target sequence (Q9NP58 whole entry, looked up): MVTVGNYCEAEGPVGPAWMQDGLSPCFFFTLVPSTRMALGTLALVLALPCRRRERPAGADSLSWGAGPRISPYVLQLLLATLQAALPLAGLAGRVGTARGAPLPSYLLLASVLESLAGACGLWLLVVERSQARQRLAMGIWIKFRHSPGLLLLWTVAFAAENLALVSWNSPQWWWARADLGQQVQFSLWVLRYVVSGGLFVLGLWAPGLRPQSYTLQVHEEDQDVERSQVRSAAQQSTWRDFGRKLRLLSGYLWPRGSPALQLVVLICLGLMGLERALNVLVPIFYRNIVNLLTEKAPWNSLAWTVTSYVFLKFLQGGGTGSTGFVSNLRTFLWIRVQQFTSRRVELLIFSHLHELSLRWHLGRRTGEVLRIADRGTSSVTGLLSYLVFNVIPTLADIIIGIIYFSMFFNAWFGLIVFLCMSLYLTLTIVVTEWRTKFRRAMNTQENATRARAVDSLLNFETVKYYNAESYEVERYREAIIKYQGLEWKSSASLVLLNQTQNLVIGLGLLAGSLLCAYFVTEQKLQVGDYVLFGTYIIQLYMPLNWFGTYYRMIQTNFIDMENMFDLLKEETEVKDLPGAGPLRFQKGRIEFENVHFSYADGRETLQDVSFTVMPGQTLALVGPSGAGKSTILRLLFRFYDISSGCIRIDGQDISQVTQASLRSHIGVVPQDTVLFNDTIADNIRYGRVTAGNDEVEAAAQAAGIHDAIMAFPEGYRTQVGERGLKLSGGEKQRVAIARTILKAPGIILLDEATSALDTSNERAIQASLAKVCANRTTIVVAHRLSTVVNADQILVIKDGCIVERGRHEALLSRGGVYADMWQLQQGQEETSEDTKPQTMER
# DAGLB inh = diacylglycerol lipase beta (human) inhibition; Q8NCG7; HEK293T DAGLB membrane lysate, EnzChek fluorogenic substrate; inhibition, % at 5.17 µM; actives 0.059% (n = 340,000); in the data active means inhibition above about 34%
# VLA-4 inh = inhibition in a human VLA-4 binding assay. VLA-4 expressing cells, ligand binding flow cytometry. inhibition, % (about 7 µM as worked out from the volumes in the protocol). actives 0.2% (n = 330,000). AID 2557; in the data active means inhibition above about 50%
# MT1-MMP act inh = inhibitors of human MT1-MMP activation; P50281; HT1080 RFP-PRO-GFP cells, GFP/RFP ratio fluorescence, overnight; percent of plate control window, DMSO zero; GFP/RFP ratio change, % at 20 µM; actives 0.061% (n = 360,000); AID 651647;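 active means GFP/RFP ratio change of at least 30% with cell ATP level not reduced by more than half and red fluorescence within 50% of control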
#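 Assay system – RFP-PRO-GFP reporter HT1080 cells · Compound dosing – single dose of 20 µM compound, 1% DMSO final · Incubation – overnight compound exposure at 37 °C · Measure – GFP/RFP fluorescence ratio · Benchmarks – DMSO wells and RFP-L50D-GFP cells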
# FGF22 binding = FGF22 (human) thermal shift binding. Q9HCT0. recombinant FGF22 thermal shift, SYPRO orange fluorescence; percent of sucrose octasulfate shift, DMSO zero. activity (Tm shift, normalised), % at 9.99 µM. actives 1.5% (n = 340,000);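 active means mean Tm shift, scaled 0 neutral to 100 positive control, at about 1.3% or above, every replicate too, limit read from the data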
# Exocytosis inh = lytic granule exocytosis inhibition; actives 0.66% (n = 360,000); inhibition, % at 10 µM; TALL-104 LAMP-1 surface exposure, flow cytometry; cells stimulated with thapsigargin and PMA; AID 651702;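 active means inhibition above about 55%, limit read from the data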
# Numbers stand for hits; n = inactive; x = not tested or not shown.
SMILES,ABCB6 inh MLPCN,DAGLB inh,VLA-4 inh,MT1-MMP act inh,FGF22 binding,Exocytosis inh
Cc1ccc(S(=O)(=O)N(C)C[C@@H]2OCCCC[C@H](C)Oc3ccc(NS(C)(=O)=O)cc3C(=O)N([C@H](C)CO)C[C@H]2C)cc1,x,x,x,x,n,x
O=S(=O)(NCC[C@@H]1CC[C@H](NS(=O)(=O)c2cccc(F)c2)[C@H](CO)O1)c1cccc(F)c1,x,x,x,x,n,x
Cc1c(N2C(=O)C(=O)/C(=C(/O)c3ccc(Br)cc3)C2c2cccnc2)c(=O)n(-c2ccccc2)n1C (centres undefined),n,n,n,n,43.7,n
CCS(=O)(=O)N1CCC2(CC1)CN(C(=O)Cc1ccccn1)[C@H](CO)c1[nH]c3cc(OC)ccc3c12,x,x,x,x,n,x
CCC(=O)N1C[C@@H](O)COC[C@@H]2O[C@H](CC(=O)NCC3CCCCC3)CC[C@H]21,x,x,x,x,n,x
COc1ccc(OC)c(S(=O)(=O)NCc2ccccc2)c1,68,n,n,n,x,n
CCN1CCN(c2ccc(NC(=O)c3ccc(Br)o3)cc2)CC1,n,n,x,n,n,n
CO[C@@]1(NC(=O)Cc2cccs2)C(=O)N2C(C(=O)O)=C(COC(N)=O)CS[C@@H]21,n,n,52,n,n,n
CO[C@@H]1CN(C)C(=O)c2ccc(NC(C)=O)cc2OC[C@H](C)N(Cc2cncnc2)C[C@H]1C,x,x,x,x,n,x
O=S1(=O)CC(c2ccccc2)=NN=C(c2ccccc2)C1,n,n,x,n,44,n
c1ccc(N2CCN(c3nc(-c4cccs4)nc4ccccc34)CC2)cc1,n,n,n,n,43,n
COc1ccc2c3c(n(C)c2c1)[C@@H](CO)N(C(=O)CC1CC1)CC31CN(C(=O)C2CCC2)C1,x,x,x,x,n,x
Cc1nn(C(C)C(=O)NCc2ccccc2Cl)c(=O)c2c1sc1ccccc12 (centres undefined),n,n,n,n,x,82
O=C(C[C@@H]1CC[C@@H](NC(=O)Nc2ccc3c(c2)OCO3)[C@@H](CO)O1)NCc1ccc(F)cc1,x,x,x,x,n,x
Cc1c(NC(=O)COc2cccc(Cl)c2Cl)c(=O)n(-c2ccccc2)n1C,n,n,n,n,43,n
Cc1ccc(S(=O)(=O)N2C[C@H](O)COC[C@H]3O[C@@H](CC(=O)NCc4ccc(Cl)c(Cl)c4)CC[C@@H]32)cc1,x,x,x,x,n,x
COc1ccc(/[N+]([O-])=C/c2ccoc2)cc1,n,n,n,n,45,n
C[C@@H]1CN([C@H](C)CO)C(=O)c2cccc(NC(=O)Nc3ccc4c(c3)OCO4)c2O[C@@H]1CN(C)S(=O)(=O)c1ccc(Cl)cc1,x,x,x,x,n,x
COc1ccc(CC(=O)N2CCC(c3ccccc3)C2)cc1 (centres undefined),n,n,n,n,44,n
CN(Cc1nc(-c2cnccn2)no1)Cc1cccc2ccccc12,n,n,n,n,n,n
CCN(C[C@@H]1N[C@@H](CO)[C@H]1c1ccc(-c2ccccc2)cc1)C(=O)COC,x,x,x,x,n,x
CC(NCc1ccccc1O)c1ccccc1 (centres undefined),n,n,n,n,43,n
CCOc1ccc(/C=C/[N+](=O)[O-])c2ccccc12,n,n,n,n,x,102
CC1=Nc2ccccc2N=C(N)C1c1ccccc1 (centres undefined),n,n,n,n,43.6,n
C[C@@H]1CCCCO[C@H](CN(C)C(=O)c2ccccc2)[C@@H](C)CN([C@H](C)CO)C(=O)c2cc(NS(=O)(=O)c3ccc(Cl)cc3)ccc2O1,x,x,x,x,n,x
CC(=O)N1[C@@H]2Cn3c(ccc(C4=CCCC4)c3=O)[C@H]1[C@@H](C(=O)NC1CCCCC1)[C@@H]2CO,x,x,x,x,n,x
CCc1nnc(NS(=O)(=O)c2ccc(NC(=S)NC(=O)/C=C/c3ccc(C(C)C)cc3)cc2)s1,n,n,n,n,x,90
COc1ccc(C(C)=O)cc1CSc1nnc(-c2ccc(Cl)cc2)n1-c1ccccc1,n,n,n,n,x,73
CCCN(C)C[C@H]1Oc2cc(-c3ccccc3)ccc2S(=O)(=O)N([C@H](C)CO)C[C@H]1C,x,x,x,x,n,x
C=CCC(Nc1ccccc1)C12C=CC(O1)C(C(=O)OC)=C2C(=O)OC (centres undefined),n,n,n,n,x,90
